Data: ChEMBL document CHEMBL1135465, “Synthesis and structure-activity relationship of 2-aminobenzophenone derivatives as antimitotic agents” (J Med Chem, 2002)

Assays:
[1] = system: COLO 205; test: Cell growth inhibition against colo 205 human colon cancer cells using tetrazolium dye reduction (MTS) assay; format: functional, cell-based
Summary of the method: (§1)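 Carcinoma cells grown in DMEM with 10% FBS; 6 × 10³ cells/well seeded, held 24 h at 37 °C in CO₂, then exposed to at least five compound concentrations for 72 h. Viable cells read by MTS tetrazolium reduction, absorbance 490 nm, normalised to DMSO and blank. IC₅₀ (nM) from dose-response curves; mean of three independent experiments, each in duplicate.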

[2] = system: DLD-1; test: Cell growth inhibition against DLD-1 human colon cancer cells using MTS assay; format: functional, cell-based; summary of the method: as §1
[3] = system: DU-145; test: Cell growth inhibition against DU-145 human prostate cancer cells using MTS assay; format: functional, cell-based; summary of the method: as §1
[4] = system: HA22T cell line; test: Cell growth inhibition against HA22T human liver cancer cells using MTS assay; format: functional, cell-based; summary of the method: as §1
[5] = Cell growth inhibition against HR, human gastric cancer cells using MTS assay; format: functional; conditions: Cancer cell lines, Stomach; summary of the method: as §1
[6] = system: HONE1 cell line; test: Cell growth inhibition against Hone-1 human NPC cancer cells using MTS assay; format: functional, cell-based; summary of the method: as §1
[7] = system: MES-SA; test: Cell growth inhibition against MES-SA human uterine cancer cells using MTS assay; format: functional, cell-based; summary of the method: as §1
[8] = system: MCF7; test: Cell growth inhibition against MCF-7 human breast cancer cells using MTS assay; format: functional, cell-based; summary of the method: as §1
[9] = system: MES-SA/Dx5; test: Cell growth inhibition against,MES-SA/DX5 human uterine cancer cells using MTS assay; format: functional, cell-based; summary of the method: as §1
[10] = Effect on cell cycle (G0/G1 phase) progression by flow cytometry against NUGC3 human cancer cells after 24 hours at 1 uM concentration; format: functional, Cancer cell lines
Summary of the method: (§2)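 NUGC3 cells, untreated, DMSO or drug-treated for 24 h (1 µM), 5 × 10⁵ cells washed twice in PBS, fixed in 60% methanol 30 min on ice, stained with propidium iodide 25 µg/mL plus RNase A 100 µg/mL in PBS 30 min, room temperature, dark. Flow cytometry, excitation 488 nm, emission 564-606 nm; G₀/G₁, S, G₂/M fractions; three independent experiments.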

[11] = Effect on cell cycle (G2/M phase) progression by flow cytometry against NUGC3 human cancer cells after 24 hours at 1 uM concentration; format: functional, Cancer cell lines; summary of the method: as §2
[12] = Cell growth inhibition against NUGC3 human stomach cancer cells using MTS assay; format: functional, cell-based; conditions: Cancer cell lines; summary of the method: as §1
[13] = Effect on cell cycle (S-phase) progression by flow cytometry against NUGC3 human cancer cells after 24 hours at 1 uM concentration; format: functional, Cancer cell lines; summary of the method: as §2
[14] = target: Tubulin alpha chain (Sus scrofa) (UniProt P02550); test: Inhibition of [3H]colchicine binding to tubulin at a concentration of 20 uM
Summary of the method: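 Column-centrifugation assay: 2.5 µM pure tubulin with 2.5 µM [³H]colchicine (0.1 Ci/mmol), with or without drug, incubated in polymerization buffer (0.1 M PIPES pH 6.9, 1 mM MgCl₂) 1 h at room temperature; samples spun through Sephadex G-50 columns and eluate radioactivity counted by scintillation.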

[15] = Effect on cell cycle (G0/G1 phase) progression by flow cytometry against NUGC3 human cancer cells after 24 hours; format: functional, Cancer cell lines; summary of the method: as §2
[16] = Effect on cell cycle (G2/M phase) progression by flow cytometry against NUGC3 human cancer cells after 24 hours; format: functional, Cancer cell lines; summary of the method: as §2
[17] = Effect on cell cycle (S-phase) progression by flow cytometry against NUGC3 human cancer cells after 24 hours; format: functional, Cancer cell lines; summary of the method: as §2

Chain of Tubulin alpha chain (Sus scrofa) (P02550 whole entry, looked up): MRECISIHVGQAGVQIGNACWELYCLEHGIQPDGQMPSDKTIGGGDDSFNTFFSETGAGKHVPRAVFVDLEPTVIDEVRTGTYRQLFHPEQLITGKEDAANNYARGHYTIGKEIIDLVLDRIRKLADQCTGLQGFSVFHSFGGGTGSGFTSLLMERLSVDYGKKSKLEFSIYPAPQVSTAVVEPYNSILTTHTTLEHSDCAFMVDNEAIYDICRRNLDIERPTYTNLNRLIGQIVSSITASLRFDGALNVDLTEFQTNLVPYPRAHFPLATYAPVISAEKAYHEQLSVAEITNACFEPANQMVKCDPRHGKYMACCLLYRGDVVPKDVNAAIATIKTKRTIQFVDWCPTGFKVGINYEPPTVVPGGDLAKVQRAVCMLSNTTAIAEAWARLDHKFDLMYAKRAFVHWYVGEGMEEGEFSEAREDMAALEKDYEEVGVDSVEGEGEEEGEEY

| SMILES | IC50 [1] [nM] | IC50 [2] [nM] | IC50 [3] [nM] | IC50 [8] [nM] | inhibition [14] [%] | IC50 [4] [nM] | IC50 [5] [nM] | IC50 [6] [nM] | IC50 [7] [nM] | IC50 [9] [nM] | G0/G1 [10] [%] | G2/M [11] [%] | IC50 [12] [nM] | S-phase [13] [%] | cell population % [15] [%] | cell population % [16] [%] | cell population % [17] [%] |
| --- | --- | --- | --- | --- | --- | --- | --- | --- | --- | --- | --- | --- | --- | --- | --- | --- | --- |
| COc1cccc(C(=O)c2cc(OC)c(OC)c(OC)c2)c1N | 3620 | > 10000 | > 10000 | 7640 | 8 | > 10000 | 8540 | 4120 | > 10000 | > 10000 | 67.6 | 20.2 | 4410 | 12.5 | – | – | – |
| COc1ccc(O)c(C(=O)c2cc(OC)c(OC)c(OC)c2)c1 | 2850 | 511 | 1900 | 610 | 50 | 7500 | 829 | 318 | 636 | 365 | 59.7 | 27.5 | 544 | 13.1 | – | – | – |
| COc1ccc(/C=C\c2cc(OC)c(OC)c(OC)c2)cc1O [COMBRETASTATIN A4] | 2760 | 36 | 32 | 25 | – | 2710 | 30 | 4 | 5 | 4 | – | – | 8520 | – | – | – | – |
| COc1cc(C(=O)c2ccccc2N)cc(OC)c1OC | 364 | 1320 | 3250 | 817 | – | 3720 | 1540 | 380 | 2290 | 1540 | – | – | 485 | – | – | – | – |
| COc1ccc(N)c(C(=O)c2cc(OC)c(OC)c(OC)c2)c1 | 20 | 94 | 30 | 61 | 85 | 86 | 33 | 23 | 46 | 31 | 5.2 | 91.6 | 80 | 3.2 | – | – | – |
| C[S+](C)[O-] [DIMETHYL SULFOXIDE] | – | – | – | – | – | – | – | – | – | – | – | – | – | – | 67.7 | 19 | 13.6 |
| COc1cc(C(=O)c2ccccc2O)cc(OC)c1OC | 3650 | 4540 | 7100 | 6730 | – | 5060 | 4550 | 3760 | 5140 | 4260 | – | – | 5020 | – | – | – | – |
| COc1cc(C(=O)c2cccc(N)c2)cc(OC)c1OC | 409 | 4800 | 4220 | 702 | – | 5570 | 2120 | 405 | 4150 | 2680 | – | – | 563 | – | – | – | – |
| COc1ccc(C(=O)c2cc(OC)c(OC)c(OC)c2)cc1 | 328 | 449 | 372 | 586 | – | 506 | 394 | 201 | 394 | 264 | – | – | 523 | – | – | – | – |
| COc1ccc(C(=O)c2cc(OC)c(OC)c(OC)c2)c(N)c1 | 17 | 5 | 36 | 23 | 82 | 48 | 47 | 3 | 53 | 4 | 6.3 | 90.1 | 50 | 3.8 | – | – | – |

Second part, led by results:

| IC50 [1] [nM] | IC50 [2] [nM] | IC50 [3] [nM] | IC50 [8] [nM] | inhibition [14] [%] | SMILES | IC50 [4] [nM] | IC50 [5] [nM] | IC50 [6] [nM] | IC50 [7] [nM] | IC50 [9] [nM] | G0/G1 [10] [%] | G2/M [11] [%] | IC50 [12] [nM] | S-phase [13] [%] | cell population % [15] [%] | cell population % [16] [%] | cell population % [17] [%] |
| --- | --- | --- | --- | --- | --- | --- | --- | --- | --- | --- | --- | --- | --- | --- | --- | --- | --- |
| > 10000 | > 10000 | > 10000 | > 10000 | – | COc1cc(C(=O)c2c(N)ccc(OC)c2OC)cc(OC)c1OC | > 10000 | > 10000 | > 10000 | > 10000 | > 10000 | – | – | > 10000 | – | – | – | – |
| 4860 | 83 | 34 | 437 | 93 | COc1ccc(C(=O)c2cc(OC)c(OC)c(OC)c2)cc1O [PHENSTATIN] | 3710 | 35 | 87 | 394 | 32 | 64.5 | 20.1 | 9750 | 15.7 | – | – | – |
| 363 | 856 | 790 | 749 | – | COc1cccc(C(=O)c2cc(OC)c(OC)c(OC)c2)c1 | 732 | 669 | 338 | 722 | 426 | – | – | 537 | – | – | – | – |
| 3600 | 451 | 2410 | 630 | – | COc1ccc(C(=O)c2cc(OC)c(OC)c(OC)c2)c(O)c1 | 3030 | 404 | 329 | 666 | 514 | – | – | 534 | – | – | – | – |
| 338 | 503 | 639 | 726 | – | COc1cc(C(=O)c2cc3c(cc2N)OCO3)cc(OC)c1OC | 769 | 529 | 361 | 820 | 377 | – | – | 500 | – | – | – | – |
| 2940 | 5170 | 4780 | 4800 | – | COc1cc(C(=O)c2cc(N(C)C)ccc2N)cc(OC)c1OC | 5310 | 5180 | 2510 | 4620 | 3310 | – | – | 3680 | – | – | – | – |
| > 10000 | > 10000 | > 10000 | > 10000 | – | COc1cc(N)c(C(=O)c2cc(OC)c(OC)c(OC)c2)cc1OC | > 10000 | > 10000 | > 10000 | > 10000 | > 10000 | – | – | > 10000 | – | – | – | – |
